Test results reported in ChEMBL document CHEMBL2396535, “Synthesis and biological evaluation of 18F-labled 2-phenylindole derivatives as PET imaging probes for β-amyloid plaques” (Bioorg Med Chem, 2013).
The source made the active and inactive calls. The calls are words filed in the database; no cut-off is given here.

Tests used:
[1] = biological target: Amyloid-beta precursor protein (Homo sapiens, UniProt P05067); assay: Displacement of [125I]IMPY from amyloid beta (1 to 42) (unknown origin) after 3 hrs by gamma counting analysis
Method in brief: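 Test compound ranged over 10^-4 to 10^-8.5 in ethanol, in 0.05% BSA, 1 mL total. Incubation was 3 h at room temperature, then GF/B filtration and gamma counting. IC50 came from three independent experiments, and Ki was derived by Cheng–Prusoff.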

[2] = Ratio of drug level in brain to blood in ICR mouse after 2 mins; type: ADME, tissue-based; settings: brain and blood, read-out: BBR
Method in brief: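 Male ICR mice (5 weeks) received the ¹⁸F tracer (740–1110 kBq/mL) in saline with 10% EtOH by tail-vein injection. Five mice per time point were sacrificed at 2, 10, 30 and 60 min. Organs were removed, weighed and gamma-counted, and expressed as %ID/g. The ratio is brain %ID/g over blood %ID/g at 2 min.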

Brain = assay: Ratio of drug level in brain after 2 mins to drug level in brain after 60 mins in ICR mouse; type: ADME, tissue-based; settings: in vivo
Method in brief: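 Male normal ICR mice (5 weeks old), n = 5 per time point, received a tail-vein injection of [18F] tracer (740–1110 kBq/mL) in saline containing 10% EtOH. Mice were sacrificed at 2, 10, 30 and 60 min. Organs were removed, weighed and gamma-counted, and data were expressed as %ID/g.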

Mus musculus [3] = organism: Mus musculus; assay: Binding affinity to amyloid beta in wild-type C57BL/6 mouse brain at 185 to 370 kBq after 1 hr by autoradiographic analysis; type: tissue-based; settings: tested as the 18F-labelled form
Method in brief: (§1)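 Paraffin-embedded brain sections from male APPswe/PSEN1 transgenic C57BL6 mice (11 months old) and wild-type C57BL6 controls (11 months old) were incubated with [18F] tracer (185–370 kBq) for 1 h at room temperature, washed with 40% EtOH, dried and exposed to an imaging plate for 1 h. Plaques were confirmed on the same sections by thioflavin-S (0.125%) fluorescent staining.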

Mus musculus [4] = organism: Mus musculus; assay: Binding affinity to amyloid beta in transgenic C57BL/6 mouse cerebellum harboring APPswe and PSEN1 double mutation at 185 to 370 kBq after 1 hr by thioflavin-S staining-based assay; type: tissue-based; settings: tested as the 18F-labelled form; method in brief: as §1
Mus musculus [5] = organism: Mus musculus; assay: Binding affinity to amyloid beta in transgenic C57BL/6 mouse cerebellum harboring APPswe and PSEN1 double mutation at 185 to 370 kBq after 1 hr by autoradiographic analysis; type: tissue-based; settings: tested as the 18F-labelled form; method in brief: as §1
Mus musculus [6] = organism: Mus musculus; assay: Binding affinity to amyloid beta in transgenic C57BL/6 mouse cortex harboring APPswe and PSEN1 double mutation at 185 to 370 kBq after 1 hr by thioflavin-S staining-based assay; settings: tested as the 18F-labelled form; method in brief: as §1
Mus musculus [7] = organism: Mus musculus; assay: Binding affinity to amyloid beta in transgenic C57BL/6 mouse cortex harboring APPswe and PSEN1 double mutation at 185 to 370 kBq after 1 hr by autoradiographic analysis; settings: tested as the 18F-labelled form; method in brief: as §1
Mus musculus [8] = organism: Mus musculus; assay: Binding affinity to amyloid beta in transgenic C57BL/6 mouse hippocampus harboring APPswe and PSEN1 double mutation at 185 to 370 kBq after 1 hr by thioflavin-S staining-based assay; type: tissue-based; settings: tested as the 18F-labelled form; method in brief: as §1
Mus musculus [9] = organism: Mus musculus; assay: Binding affinity to amyloid beta in transgenic C57BL/6 mouse hippocampus harboring APPswe and PSEN1 double mutation at 185 to 370 kBq after 1 hr by autoradiographic analysis; type: tissue-based; settings: tested as the 18F-labelled form; method in brief: as §1

Amyloid-beta precursor protein, sequence (P05067 whole entry): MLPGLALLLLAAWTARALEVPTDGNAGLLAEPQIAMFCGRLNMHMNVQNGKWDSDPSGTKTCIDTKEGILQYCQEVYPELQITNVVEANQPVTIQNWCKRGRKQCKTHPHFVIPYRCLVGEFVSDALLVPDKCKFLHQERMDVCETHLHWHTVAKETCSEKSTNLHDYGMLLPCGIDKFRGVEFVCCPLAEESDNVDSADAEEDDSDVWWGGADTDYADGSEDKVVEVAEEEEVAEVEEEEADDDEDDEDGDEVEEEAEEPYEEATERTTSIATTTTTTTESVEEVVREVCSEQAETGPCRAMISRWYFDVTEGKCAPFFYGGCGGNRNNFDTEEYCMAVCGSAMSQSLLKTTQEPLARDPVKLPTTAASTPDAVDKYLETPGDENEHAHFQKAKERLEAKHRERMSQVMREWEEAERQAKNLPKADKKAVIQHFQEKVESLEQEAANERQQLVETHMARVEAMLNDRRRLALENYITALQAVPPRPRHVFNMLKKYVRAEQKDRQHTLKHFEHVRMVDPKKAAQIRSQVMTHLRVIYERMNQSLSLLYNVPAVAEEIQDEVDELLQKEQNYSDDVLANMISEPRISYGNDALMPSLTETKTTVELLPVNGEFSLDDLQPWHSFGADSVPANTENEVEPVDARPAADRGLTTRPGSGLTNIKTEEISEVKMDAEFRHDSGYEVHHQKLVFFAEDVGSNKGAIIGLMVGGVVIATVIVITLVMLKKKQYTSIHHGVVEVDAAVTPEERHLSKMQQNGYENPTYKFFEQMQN

Ki [1] [nM]	Kp at 2 min [2]	Ratio (Brain)	further results	SMILES
117				CN(CCF)c1ccc(-c2cc3ccccc3n2C)cc1
	0.59	1.82		COc1ccc(-c2cc3cc([125I])ccc3[nH]2)cc1
79.7				CN(CCCF)c1ccc(-c2cc3ccccc3n2C)cc1
31.5				CN(CCCF)c1ccc(-c2cc3ccccc3[nH]2)cc1
	0.52	1.17		OCCOc1ccc(-c2cc3cc([125I])ccc3[nH]2)cc1
28.4			Activity (Mus musculus [3]): inactive; Activity (Mus musculus [4]): Active; Activity (Mus musculus [5]): Active; Activity (Mus musculus [6]): Active; Activity (Mus musculus [7]): Active; Activity (Mus musculus [8]): Active; Activity (Mus musculus [9]): Active	CN(CCF)c1ccc(-c2cc3ccccc3[nH]2)cc1
